Screens: PubChem, several laboratories
Arrestin-AP2 inh: inhibitors of beta-arrestin/AP2 binding, primary screen, biochemical, GPCR trafficking, flow cytometry; FITC-arrestin peptide / GST-AP2 beads; AP2 beta2 appendage carries R879A mutation; hit rate 0.31% among 340,000; inhibition, % at 10 µM; AID 504490, 2011;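 active = inhibition above a set limit, near 3 SD of compounds lacking own fluorescence, cut at about 54% in these data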;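 note: plate controls were DMSO wells for no effect and 5 µM unlabelled arrestin peptide for full effect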
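Material – AP2 appendage R879A on GSH beads · Buffer or medium – PBS with 0.05% Tween 20 and 0.1% BSA · Probe or stimulus – fluorescein-tagged arrestin peptide at 50 nM final · Incubation – compound with beads 12 min RT, then probe 1 h RT · Detection – high-throughput flow cytometry of beads, ex 488, em 535 nm · Evaluation – percent response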
PLC-gamma1 inh: PLC-gamma1 enzyme inhibitors, primary screen, biochemical, fluorescence, purified enzyme. 1-phosphatidylinositol 4,5-bisphosphate phosphodiesterase gamma-1 (Homo sapiens), P19174. inhibition, % at 12.2 µM. hit rate 0.84% among 370,000. fluorogenic substrate. AID 720700, 2013; in the data active = inhibition above about 9.5%
PLCb3 inh: human PLC-beta3 inhibitors, primary screen, biochemical, fluorescence | Purified PLC-beta3, fluorogenic substrate | inhibition, % at 12.2 µM | hit rate 0.18% among 370,000; in the data active = inhibition above about 11%;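 note: 0% = median of compound wells on plate and 100% = full blocker control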
NTR1 agonist: agonists of human NTR1, primary screen, imaging, U2OS cells, beta-arrestin-GFP, high content | activation, % at 20 µM | hit rate 0.17% among 330,000 | Neurotensin receptor type 1 (Homo sapiens), P30989 | AID 493036, 2011 | NTR1-U2OS beta-arrestin-GFP spot imaging, agonist mode;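 active = activation at or above 40% of the spot to cytoplasm intensity ratio, with at least 20 cells analyzed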;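 note: 0% = DMSO without peptide and 100% = 100 nM NTR1 peptide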
Active calls of the source: *; i = inactive; . = no result given; ! = not active in a repeat. An excerpt weighted towards active compounds, which were near 1.3% of everything screened.

SMILES | Arrestin-AP2 inh | PLC-gamma1 inh | PLCb3 inh | NTR1 agonist
O=C(CN1CC(=O)Oc2ccccc21)OCC(=O)c1cccc(Br)c1 | 58* | . | . | -2
Cc1[nH]n(-c2ccccc2)c(=O)c1C(C[N+](=O)[O-])c1ccc(Br)cc1 (stereo not drawn) | 30 | 3 | 4 | 17
COc1ccc(S(=O)(=O)N2CCc3ccccc3C2)cc1C(=O)O | -4 | 1 | -2 | -1
Fc1ccc2[nH]c3c(N4CCN(c5ccccc5)CC4)ncnc3c2c1 | 3 | -22 | -24 | 41*
O=C(N[C@H](C(=O)N1CCC[C@H]1C(=O)NCc1ccccc1)C1CCCCC1)c1ccc(Cl)c(Cl)c1 | . | 6 | 7 | .
O=C(COC(=O)CNC(=O)c1ccccc1F)NC12CC3CC(CC(C3)C1)C2 | 16 | 12* | -2 | 2
Cc1cc(C)n2[nH]c(=O)c(N=Nc3ccccc3)c2n1 | 3 | 3 | 4 | -1
Cc1ccc(Cn2cc(COC(=O)N3CCOCC3)nn2)cc1 | . | 3 | 2 | .
CCN(CC)S(=O)(=O)c1cccc(NC(=O)CC2CCCC2)c1 | 9 | -1 | -2 | 0
Cc1ccc(C)c(NC(=O)CN(C)C(=O)c2ccc(S(=O)(=O)N(C)c3ccccc3)cc2)c1 | 6 | 1 | 0 | 0
CCOC(=O)Cn1nnc(-c2ccc([N+](=O)[O-])cc2)n1 | 10 | 9.6* | -8 | -2
O=C(O)CCCCCn1c(SCC(=O)c2ccc(O)c(O)c2)nc2ccsc2c1=O | 1 | 11* | 3 | -2
CC(C)(C)c1ccc(S(=O)(=O)N2CCCC(C(=O)NCCN3CCC(Cc4ccccc4)CC3)C2)cc1 (stereo not drawn) | . | 9 | 0 | .
C/C(=N\NC(=O)c1ccccc1)c1ccccc1F | 3 | 1 | 1 | 0
CCCCCCCCCCn1c2c(c(=N)c3c1CCC3)CCC2 | 5 | 6 | 1 | 42*
Cc1ccc(-c2c(NC(=O)C3CC3)nc3ncccn23)cc1 | . | i | i | .
CC(C)C[C@H]1CN([C@@H](Cc2ccc(O)cc2)CN2CCC[C@@H]2CN2C(=O)C(=O)NC[C@@H]2Cc2ccccc2)C(=O)C(=O)N1CC1CCCCC1 | -1 | 13* | 5 | .
CCOC(=O)c1oc2ccc(CNC(C)(C)C)c(Cl)c2c1C | 1 | 12* | 6 | 0
COc1ccc(C(=O)N2CCCC2)cc1S(=O)(=O)N1CCC(C)CC1 | 28 | 3 | 11* | 0
Cc1c(NC(=O)CN2CC(C)OC(C)C2)c(=O)n(-c2ccccc2)n1C (stereo not drawn) | 5 | 14*! | 2 | -2
COC(=O)c1cccc(NC(=O)c2ccc[n+]([O-])c2)c1 | 6 | 11* | 0 | -1
Nc1nc2n[nH]nc2c(=O)[nH]1 | 3 | 3 | 9 | -1
CCN1c2ccccc2N(C)C1(C)c1ccccc1 (stereo not drawn) | 75* | . | . | .
CN(Cc1nccs1)C(=O)C1CCC(=O)N(Cc2ccccc2F)C1 (stereo not drawn) | -6 | 1 | -3 | -1
COc1ccc(OC)c(C(c2nnnn2CCc2ccccc2)N2CCN(c3ccccc3)CC2)c1 (stereo not drawn) | -2 | 11* | 3 | 3
SMILES | Arrestin-AP2 inh | PLC-gamma1 inh | PLCb3 inh | NTR1 agonist
CN(CCc1ccccn1)C(=O)c1ccc2c(c1)ncn2C1CCCCC1 | . | 2 | 3 | .
CS(=O)c1nc(-c2ccc(Br)cc2)cc(-c2ccccc2)c1C#N (stereo not drawn) | 11 | -2 | 1 | 66*
CC(C)C[C@@H](CN1CCC[C@@H]1CN1C(=O)C(=O)NC[C@@H]1Cc1ccccc1)N1C[C@H](Cc2ccccc2)N(CC2CCCCCC2)C(=O)C1=O | -14 | 4 | 13* | .
CCOc1cc(/C=C2/C(=O)ON=C2C)ccc1OCc1ccccc1F | 10 | 1 | -4 | 75*
O=C(NCc1ccco1)c1ccc(F)c(S(=O)(=O)N2CCCCC2)c1 | 21 | 0 | 1 | 0
COc1cc(/C=C2\CCC/C(=C\c3ccc(O)c(OC)c3)C2=O)ccc1O | 0 | -32 | -48 | 56*
CC(=O)O[C@@H]1C=C[C@@H](C#Cc2ccc(C(C)(C)C)cc2)O[C@@H]1COC(=O)NC(C)C | . | -2 | -7 | .
CCCC(CCC)=NNc1ccc(S(=O)(=O)Nc2ccccc2OC)cc1[N+](=O)[O-] | -30 | 2 | 5 | 7
O=C1SC(SC(=Nc2ccccc2)Nc2ccccc2)C(=O)N1c1ccccc1 (stereo not drawn) | -12 | 0 | 14* | 0
COc1ccc(S[C@]2(C(=O)N3CCOCC3)CC(=O)N(C(=O)Nc3ccc(C)c(Cl)c3)[C@@H]2c2ccc(OC)cc2)cc1 | . | 3 | 2 | .
COc1ccc(N2CCN(CCNS(=O)(=O)c3ccc(Br)s3)CC2)cc1 | . | -2 | -1 | .
Cc1[nH]n(-c2ccccc2)c(=O)c1C(c1cccc([N+](=O)[O-])c1)c1c(C)[nH]n(-c2ccccc2)c1=O | 20 | 13* | 7 | 11
O=C(Cc1ccc(Br)cc1)NCCc1ccc(Cl)cc1Cl | 20 | -2 | -9 | 2
CSc1ccc(CNC(=O)C2(C)CCCN(C(C)=O)C2)cc1 (stereo not drawn) | . | 4 | 11* | .
CC(=O)[C@@]1(O)CC[C@H]2[C@@H]3CCC4=CC(=O)CC[C@]4(C)[C@H]3[C@@H](O)C[C@@]21C | 23 | 11* | 6 | -1
COC(=O)c1ccc(Oc2nc(NC(C)C)nc(N(C)C)n2)cc1 | 0 | 3 | 15* | 1
COC(=O)[C@@H]1C[C@@H](c2ccccc2)[C@H](C)C1(C)C | -3 | 9.7* | 6 | -1
Cc1cccc(C)c1-n1nnnc1C(c1ccccc1OC(F)(F)F)N1CCN(C/C=C/c2ccccc2)CC1 (stereo not drawn) | . | 12* | 8 | .
C=CS(=O)(=O)c1ccc(Oc2ccc(S(=O)(=O)C=C)cc2)cc1 | 0 | 8 | 2 | 66*
C/C(=N\Nc1nc(-c2cc(C)ccc2C)cs1)c1cc2c(ccc3ccccc32)oc1=O | 9 | -242 | -150 | .
COC(=O)c1cc2c(c3c4cc(C)ccc4n(S(=O)(=O)c4cccc(C)c4)c13)C(=O)N(C)C2 | . | -18 | -26 | .
CCN(CC)c1ccc(C(=C2C=CC(=[N+](CC)CC)C=C2)c2ccc(N(CC)CC)cc2)cc1 | 90* | 1 | -13 | .
CC(C)OC(=O)Cn1nnc(-c2ccccc2)n1 | -1 | -1 | 2 | 2
O=C(O)c1ccc2c(c1)C(=O)N(CCC1=CCCCC1)C2=O | 1 | 13* | -1 | 0
